Data taken from ChEMBL document CHEMBL1765045, “Fine-tuning the selectivity of aldosterone synthase inhibitors: structure-activity and structure-selectivity insights from studies of heteroaryl substituted 1,2,5,6-tetrahydropyrrolo[3,2,1-ij]quinolin-4-one derivatives” (J Med Chem, 2011).

Assays:
[1] = molecular target: T1, Cytochrome P450 11B2, mitochondrial (Homo sapiens, UniProt P19099); experiment: Inhibition of human CYP11B2 expressed in hamster V79 MZh cells assessed as conversion of [4-14C]-11-deoxycorticosterone substrate at 500 nM by HPTLC assay; assay type: cell-based; conditions: V79MZh
T1 sequence (P19099 whole entry): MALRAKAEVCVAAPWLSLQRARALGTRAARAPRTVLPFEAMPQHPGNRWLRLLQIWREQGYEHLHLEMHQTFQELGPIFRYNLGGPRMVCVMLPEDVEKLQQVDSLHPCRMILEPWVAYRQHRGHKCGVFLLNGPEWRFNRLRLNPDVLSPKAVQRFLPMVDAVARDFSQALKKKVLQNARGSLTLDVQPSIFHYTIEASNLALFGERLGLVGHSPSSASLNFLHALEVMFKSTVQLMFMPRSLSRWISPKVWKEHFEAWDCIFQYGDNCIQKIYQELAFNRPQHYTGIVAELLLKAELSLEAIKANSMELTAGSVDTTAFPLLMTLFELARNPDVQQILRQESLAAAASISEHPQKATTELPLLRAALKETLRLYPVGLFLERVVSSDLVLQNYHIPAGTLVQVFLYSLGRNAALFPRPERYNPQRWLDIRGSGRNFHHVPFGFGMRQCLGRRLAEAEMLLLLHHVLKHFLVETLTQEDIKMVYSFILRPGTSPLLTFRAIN
Method in brief: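 V79 MZh cells expressing human CYP11B2 given [4-14C]-11-deoxycorticosterone, 100 nM, with inhibitor at a single 500 nM concentration. Ethyl acetate extraction, then HPTLC/phosphoimager readout of conversion. Percent inhibition is the mean of at least three experiments.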

CYP17 = molecular target: T2, CYP17 (Homo sapiens, UniProt P05093); experiment: Inhibition of human CYP17 expressed in Escherichia coli using progesterone substrate at 2 uM; conditions: recombinant human CYP17 expressed in Escherichia coli, probe progesterone
T2 sequence (P05093 whole entry): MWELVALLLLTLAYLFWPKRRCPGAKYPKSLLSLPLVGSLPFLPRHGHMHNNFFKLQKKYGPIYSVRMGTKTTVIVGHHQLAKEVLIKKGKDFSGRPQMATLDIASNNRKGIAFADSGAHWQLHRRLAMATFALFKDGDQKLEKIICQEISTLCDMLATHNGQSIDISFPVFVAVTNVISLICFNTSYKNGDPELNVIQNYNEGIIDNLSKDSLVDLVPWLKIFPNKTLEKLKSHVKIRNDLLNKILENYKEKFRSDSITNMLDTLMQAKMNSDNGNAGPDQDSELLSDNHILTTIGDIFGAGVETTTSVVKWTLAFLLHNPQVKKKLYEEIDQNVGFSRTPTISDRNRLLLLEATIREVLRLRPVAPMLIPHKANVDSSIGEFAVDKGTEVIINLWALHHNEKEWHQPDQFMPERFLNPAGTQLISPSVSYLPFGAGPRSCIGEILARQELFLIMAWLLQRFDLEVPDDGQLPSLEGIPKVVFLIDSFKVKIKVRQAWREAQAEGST
Method in brief: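 50000g sediment of E. coli homogenate recombinantly expressing human CYP17. Progesterone substrate at 25 μM, inhibitor tested at 2 μM.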

[2] = molecular target: T3, Cytochrome P450 11B1, mitochondrial (Homo sapiens, UniProt P15538); experiment: Inhibition of human CYP11B1 expressed in hamster V79 MZh cells assessed as conversion of [4-14C]-11-deoxycorticosterone substrate by HPTLC assay; assay type: cell-based
T3 sequence (P15538 whole entry): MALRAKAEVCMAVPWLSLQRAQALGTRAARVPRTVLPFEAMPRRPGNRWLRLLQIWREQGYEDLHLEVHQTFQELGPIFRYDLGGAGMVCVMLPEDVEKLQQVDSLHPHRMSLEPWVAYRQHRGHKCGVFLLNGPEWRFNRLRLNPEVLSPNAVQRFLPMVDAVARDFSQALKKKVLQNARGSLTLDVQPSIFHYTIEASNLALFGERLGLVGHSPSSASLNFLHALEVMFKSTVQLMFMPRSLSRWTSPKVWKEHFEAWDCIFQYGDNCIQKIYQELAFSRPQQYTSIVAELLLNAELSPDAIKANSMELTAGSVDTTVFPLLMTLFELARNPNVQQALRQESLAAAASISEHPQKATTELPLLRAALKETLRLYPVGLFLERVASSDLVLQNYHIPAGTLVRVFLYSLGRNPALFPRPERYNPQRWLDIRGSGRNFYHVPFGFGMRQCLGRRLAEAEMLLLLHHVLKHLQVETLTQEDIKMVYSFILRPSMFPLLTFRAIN
Method in brief: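 V79 MZh hamster fibroblasts stably expressing human CYP11B1 or CYP11B2 incubated with [4-14C]-11-deoxycorticosterone, 100 nM, plus inhibitor at ≥3 concentrations. Reaction stopped with ethyl acetate, steroids extracted into the organic phase, and substrate conversion quantified by HPTLC with phosphoimaging. IC50 is the mean of at least three experiments.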

[3] = molecular target: T1, Cytochrome P450 11B2, mitochondrial; experiment: Inhibition of human CYP11B2 expressed in hamster V79 MZh cells assessed as conversion of [4-14C]-11-deoxycorticosterone substrate by HPTLC assay; assay type: cell-based
Method in brief: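 Hamster V79 MZh fibroblasts expressing human CYP11B2 incubated with [4-14C]-11-deoxycorticosterone (100 nM) and inhibitor at ≥3 concentrations; reaction stopped with ethyl acetate, steroids extracted after shaking and centrifugation (10000g, 2 min). Substrate conversion read by HPTLC with phosphoimaging.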

Homo sapiens = species: Homo sapiens; experiment: Selectivity ratio of IC50 for human CYP11B1 to IC50 for human CYP11B2
Method in brief: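 Ratio of IC50 values from V79 MZh cell assays for human CYP11B1 and CYP11B2, IC50 CYP11B1/IC50 CYP11B2. Both assays used [4-14C]-11-deoxycorticosterone, 100 nM, inhibitor at ≥3 concentrations and HPTLC/phosphoimager readout of conversion.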

| Structure (SMILES) | inhibition at 0.5 µM [1] [%] | inhibition at 2 µM (CYP17) [%] | IC50 [2] [nM] | IC50 [3] [nM] | Ratio IC50 (Homo sapiens) |
| --- | --- | --- | --- | --- | --- |
| S=C1CCc2cc(-c3cccnc3)cc3c2N1CC3 | 96 | 11 | 333 | 1.2 | – |
| COc1ccc(-c2cncc(-c3cc4c5c(c3)CCN5C(=O)CC4)c2)cc1 | 95 | – | 21 | 1.4 | – |
| CCOc1cncc(-c2cc3c4c(c2)CCN4C(=O)CC3)c1 | 92 | – | 158 | 1 | 158 |
| O=C1CCc2cc(-c3ccncc3)cc3c2N1CC3 | 7 | – | – | – | – |
| O=C1CCc2cc(-c3cncnc3)cc3c2N1CC3 | 81 | 5 | 28500 | 56 | – |
| O=C1CCc2cc(-c3cncc(-c4cc(F)cc(F)c4)c3)cc3c2N1CC3 | 81 | – | 1750 | 18 | – |
| O=C1CCc2cc(-c3cncc(-c4cc(F)ccc4F)c3)cc3c2N1CC3 | 80 | – | 183 | 3.6 | – |
| COc1ccccc1-c1cncc(-c2cc3c4c(c2)CCN4C(=O)CC3)c1 | 86 | – | 128 | 2.4 | – |
| O=C1CCc2cc(-c3cncc(-c4cccc(O)c4)c3)cc3c2N1CC3 | 92 | – | 44 | 1.2 | – |
| O=C1CCc2cc(-c3cncc(O)c3)cc3c2N1CC3 | 94 | – | 2040 | 4.3 | – |
| O=C1CCc2cc(-c3cncc(-c4cccc(C(F)(F)F)c4)c3)cc3c2N1CC3 | 80 | – | 4650 | 33 | – |
| O=C1CCc2cc(-c3cncc(-c4cccc(OC(F)(F)F)c4)c3)cc3c2N1CC3 | 92 | – | 2060 | 16 | – |
| COc1cccc(-c2cncc(-c3cc4c5c(c3)CCN5C(=O)CC4)c2)c1 | 86 | < 5 | 1370 | 4.6 | 299 |
